Compound activity as filed in PubChem BioAssay.
Hits are enriched below; roughly 2.9% of the tested compounds scored in any of these assays.
IMP-1 inhibitor – inhibitors of Pseudomonas aeruginosa IMP-1 metallo-beta-lactamase; inhibition, % at 5.6 µM; 290,000 tested, 0.45% active; purified IMP-1, nitrocefin hydrolysis, epi-absorbance fluorescence; AID 1556;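 active means inhibition above the mean plus 3 SD of all compounds in the same screening run, cut at about 4.5% in these data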
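System: purified IMP-1 / Input: IMP-1 dispensed at 0.2 nM / Medium: 50 mM HEPES pH 7.1, 50 µM ZnSO4, 0.05% Brij 35 / Timing: 15 min enzyme–compound preincubation, then 25 min nitrocefin reaction, 25 °C / Technique: plate fluorescence quenching by hydrolysis product, ex 480/em 530 nm / Repeats: singlicate testing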
NALP3 yeast inh – NALP3 inhibition in yeast; Yeast reconstituted NLRP3/ASC/caspase-1, beta-gal luminescence, 24 h; inhibition, % at 10 µM; 330,000 tested, 0.39% active; AID 2825;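 active means inhibition of 50% or more; inactive means inhibition below 50%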
VIM-2 inhibitor – blocks Pseudomonas aeruginosa VIM-2 metallo-beta-lactamase; 290,000 tested, 0.89% active; inhibition, % at 5.6 µM; purified VIM-2, nitrocefin hydrolysis, epi-absorbance fluorescence;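 active means inhibition above the mean of all tested compounds plus 3 SD, cutoff set per screening run, cut at about 7.5% in these data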;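 further: red hydrolysis product quenches plate fluorescence so inhibitors raise well fluorescence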
PolyA inh – blocks polyadenylation in yeast reporter cells; S. cerevisiae SKY197-pL101 polyadenylation reporter, beta-gal luminescence; efflux-impaired pdr1/pdr3 knockout yeast; score 100 = 6 SD above DMSO; activity score, % at 12 µM; 300,000 tested, 0.02% active;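 active means lowest replicate activity score at least 50, where 100 means six control SD above control mean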;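 further: yeast exposed to compound for 9 h at 30 °C; higher score means more reporter readthrough which indicates perturbed polyadenylation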
NALP1 yeast inh – inhibitors of NALP1 inflammasome in yeast; S. cerevisiae NALP1/ASC/caspase-1 growth, X-gal OD620, 72 h; inhibition, % at 10 µM; 280,000 tested, 0.61% active; in the data active means inhibition mostly above about 24%, no sharp cut-off; inactive means mostly below about 32%
SUMO Mot1 rescue – inhibitors of SUMOylation pathway: yeast Mot1-301 growth rescue; S. cerevisiae Mot1-301 growth rescue, ATP luminescence, 38.5C; percent above DMSO median, 100 means doubled; growth rescue, % at 18.8 µM; 320,000 tested, 1% active; AID 2716;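 active means every valid replicate shows activation above 250% relative to neutral control wells; inactive means the rest, any valid replicate at or below 250%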
Hits are given with their value.

Screening Nc1cc(-c2ccc(Cl)cc2)nn1-c1ccccc1 returned IMP-1 inhibitor inactive, NALP3 yeast inh inactive, VIM-2 inhibitor inactive, PolyA inh inactive, NALP1 yeast inh inactive and SUMO Mot1 rescue inactive.
Screening CC(C(=O)Nc1ccccc1F)N1CCN(S(=O)(=O)c2ccc(C(F)(F)F)cc2)CC1 (stereo not drawn) returned NALP3 yeast inh inactive.
For O=C(CNS(=O)(=O)c1ccc(F)cc1)N1CCCCCC1 the results were IMP-1 inhibitor inactive, NALP3 yeast inh inactive, VIM-2 inhibitor inactive, PolyA inh inactive, NALP1 yeast inh inactive and SUMO Mot1 rescue inactive.
`CC(C)=C(NC(=O)c1ccccc1)C(=O)Nc1ccc(C(=O)O)cc1` gave IMP-1 inhibitor inactive, NALP3 yeast inh inactive, VIM-2 inhibitor inactive, PolyA inh inactive, NALP1 yeast inh inactive and SUMO Mot1 rescue inactive.
For Cc1ccccc1NS(=O)(=O)c1ccc(OCC(=O)NCc2cccnc2)cc1 the results were IMP-1 inhibitor inactive, NALP3 yeast inh inactive, VIM-2 inhibitor inactive, PolyA inh inactive, NALP1 yeast inh inactive and SUMO Mot1 rescue 385.
O=C(CO/N=C/c1cccc([N+](=O)[O-])c1)Nc1ccc2ccccc2c1 was read as IMP-1 inhibitor inactive, NALP3 yeast inh inactive, VIM-2 inhibitor inactive, PolyA inh inactive, NALP1 yeast inh inactive and SUMO Mot1 rescue 338.
Cc1cc(C)cc(N(CC(=O)NCC2CCCO2)C(=O)CN2C(=O)COc3ccccc32)c1 (stereo not drawn) was read as IMP-1 inhibitor inactive, NALP3 yeast inh inactive, VIM-2 inhibitor inactive, PolyA inh inactive, NALP1 yeast inh 22.8 and SUMO Mot1 rescue inactive.
`O=C(CSC1=NS(=O)(=O)c2ccccc2N1)NCc1ccc(F)cc1` gave NALP3 yeast inh inactive, PolyA inh inactive and SUMO Mot1 rescue inactive.
Screening Cc1ccc(Oc2ncccc2/C=N/OCc2ccc(Cl)c(Cl)c2)cc1 returned IMP-1 inhibitor 4.7, NALP3 yeast inh inactive, VIM-2 inhibitor inactive, PolyA inh inactive, NALP1 yeast inh inactive and SUMO Mot1 rescue inactive.
CCCn1c(=O)c2ccccc2n2c(SCCNCCO)nnc12 was read as IMP-1 inhibitor inactive, NALP3 yeast inh inactive, VIM-2 inhibitor 11.2, PolyA inh inactive, NALP1 yeast inh inactive and SUMO Mot1 rescue inactive.
For Cc1ccc(CNC(=O)c2csc3c2CCCCC3)cc1 the results were IMP-1 inhibitor inactive, NALP3 yeast inh inactive, VIM-2 inhibitor inactive, PolyA inh inactive, NALP1 yeast inh 43.0 and SUMO Mot1 rescue inactive.
`CCOC(=O)C1=C(C)Nc2sc(C(=O)c3ccc(C)cc3)c(N)c2C1c1ccc(C(=O)OC)cc1` (stereo not drawn) gave IMP-1 inhibitor inactive, NALP3 yeast inh inactive, VIM-2 inhibitor 7.8, PolyA inh inactive, NALP1 yeast inh inactive and SUMO Mot1 rescue inactive.
Screening Cc1cccn2c(=O)c3cc(C(=O)N4CC(C)CC(C)C4)sc3nc12 (stereo not drawn) returned IMP-1 inhibitor inactive, NALP3 yeast inh inactive, VIM-2 inhibitor 11.6, PolyA inh inactive, NALP1 yeast inh inactive and SUMO Mot1 rescue inactive.
For Cc1ccccc1-c1nc(CS(=O)(=O)CC(=O)NCCN2CCCC2)c(C)o1 the results were IMP-1 inhibitor inactive, NALP3 yeast inh inactive, VIM-2 inhibitor inactive, PolyA inh inactive, NALP1 yeast inh inactive and SUMO Mot1 rescue inactive.
Screening S=c1sc2c(N3CCOCC3)ncnc2n1-c1ccccc1 returned IMP-1 inhibitor inactive, NALP3 yeast inh inactive, VIM-2 inhibitor inactive, PolyA inh inactive, NALP1 yeast inh 39 and SUMO Mot1 rescue inactive.
O=C(NCc1cccnc1)Nc1cccc(NC(=O)NCc2cccnc2)c1 was read as IMP-1 inhibitor inactive, NALP3 yeast inh inactive, VIM-2 inhibitor inactive, PolyA inh inactive, NALP1 yeast inh inactive and SUMO Mot1 rescue inactive.
`Cc1ccc(C(=O)NCc2ccc(Cl)cc2)cc1S(=O)(=O)N1CCCCC1` gave NALP3 yeast inh inactive and SUMO Mot1 rescue inactive.
COc1ccc(C(=O)N/C(=C\c2cn(C)c3ccccc23)C(=O)NCCCN2CCOCC2)cc1 was read as IMP-1 inhibitor inactive, NALP3 yeast inh inactive, VIM-2 inhibitor inactive, PolyA inh inactive, NALP1 yeast inh inactive and SUMO Mot1 rescue inactive.
`COc1ccc(C2C(C#N)=C(N)N(c3sc4c(c3C#N)CCCC4)C3=C2C(=O)CC(C)(C)C3)cc1` (stereo not drawn) gave IMP-1 inhibitor 4.7, NALP3 yeast inh inactive, VIM-2 inhibitor inactive, PolyA inh inactive, NALP1 yeast inh inactive and SUMO Mot1 rescue inactive.
`CC(C)(C)NC(=O)NCc1cccnc1` gave IMP-1 inhibitor inactive, NALP3 yeast inh inactive, VIM-2 inhibitor inactive, PolyA inh inactive and SUMO Mot1 rescue inactive.
For CCC1(C)Cc2c(sc3nc(SC)[nH]c(=S)c23)CO1 (stereo not drawn) the results were IMP-1 inhibitor inactive, NALP3 yeast inh inactive, VIM-2 inhibitor 8.1, PolyA inh inactive, NALP1 yeast inh inactive and SUMO Mot1 rescue inactive.
`C=CCn1c(=O)c(C(=O)NCc2ccc3c(c2)OCO3)c(O)c2cc(OC)c(OC)cc21` gave IMP-1 inhibitor inactive, NALP3 yeast inh inactive, VIM-2 inhibitor inactive, PolyA inh inactive, NALP1 yeast inh inactive and SUMO Mot1 rescue inactive.
Screening COC(=O)[C@@H](NC(=O)N1CCC(Cc2ccccc2)CC1)C(C)C returned IMP-1 inhibitor inactive, NALP3 yeast inh inactive, VIM-2 inhibitor inactive, PolyA inh inactive, NALP1 yeast inh inactive and SUMO Mot1 rescue inactive.
For Cn1c(=O)[nH]c(=O)c2c1nc1n2CCN1Cc1ccccc1 the results were IMP-1 inhibitor inactive, NALP3 yeast inh inactive, VIM-2 inhibitor inactive, PolyA inh inactive, NALP1 yeast inh inactive and SUMO Mot1 rescue inactive.
For N#CC(C(=O)NCCc1ccccc1)c1nc2ccccc2nc1N1CCCCC1 (stereo not drawn) the results were IMP-1 inhibitor inactive, NALP3 yeast inh inactive, VIM-2 inhibitor inactive, PolyA inh inactive, NALP1 yeast inh inactive and SUMO Mot1 rescue inactive.
`O=C1CCCCCN1CP(=O)(O)CCc1ccccc1` gave IMP-1 inhibitor inactive, NALP3 yeast inh inactive, VIM-2 inhibitor inactive, PolyA inh inactive, NALP1 yeast inh inactive and SUMO Mot1 rescue inactive.
Clc1ccc(/C(Cc2nc3ccccc3[nH]2)=N\Nc2ccccc2)cc1 was read as IMP-1 inhibitor inactive, NALP3 yeast inh inactive, VIM-2 inhibitor inactive, PolyA inh inactive, NALP1 yeast inh 28 and SUMO Mot1 rescue inactive.
For CCOc1ccc(S(=O)(=O)Nc2cc(SCC(=O)O)c(O)c3ccccc23)cc1 the results were IMP-1 inhibitor inactive, VIM-2 inhibitor 10, PolyA inh inactive, NALP1 yeast inh inactive and SUMO Mot1 rescue inactive.
